# CHO-K1 Ca ag = M1 agonist counterscreen hit in parental CHO-K1 cells; Fluo-8 calcium fluorescence; scaled to maximal ATP response, vehicle zero; AID 602248; activation, % at 3 µM; 360,000 tested, 0.48% active; in the data active = activation above about 15%;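 also: untransfected CHO-K1 host cells lacking M1 receptor as counterscreen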
# M1 PAM parental = M1 PAM counterscreen hit in parental CHO-K1 cells; ATP EC20, Fluo-8 calcium fluorescence; 0% at ATP EC20, 100% at ATP max; activation, % at 3 µM; 360,000 tested, 0.02% active;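 active = activation above the run cutoff, the mean activation of all test compounds plus 3 SD, cut at about 40% in these data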;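 also: peak over basal fluorescence ratio in a 140 s read after ATP addition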
# TRPN1 ag = agonists of zebrafish TRPN1 channel; HEK293 zebrafish TRPN1-YFP, Fluo-8 calcium fluorescence; 100% = response to 87 µM carbachol; activation, % at 3 µM; 220,000 tested, 0.18% active;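 active = activation above its plate's cutoff, the mean activation of test wells on that plate plus 3 SD, cut at about 19% in these data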;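 also: 0% = DMSO alone and 100% = 87 µM carbachol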
#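 Assay system: Zebrafish TRPN1-YFP in HEK293 cells | Incubation: Dye loading 1 h at 37 °C, then 30 min room temperature | Measured by: Kinetic Fluo-8 fluorescence, ex 470-495, em 515-575 nm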
# TRPML3 agonist = human mucolipin-3 channel agonism; Q8TDD5; HEK293 TRPML3-YFP, Fluo-8 calcium fluorescence; 100% = the carbachol control signal; activation, % at 3 µM; 220,000 tested, 0.29% active;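 active = activation above its plate's cutoff, the mean activation of the plate's test wells plus 3 SD, cut at about 12% in these data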;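 also: 0% = DMSO only wells and 100% = carbachol wells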
# Target sequence (Q8TDD5 whole entry, looked up): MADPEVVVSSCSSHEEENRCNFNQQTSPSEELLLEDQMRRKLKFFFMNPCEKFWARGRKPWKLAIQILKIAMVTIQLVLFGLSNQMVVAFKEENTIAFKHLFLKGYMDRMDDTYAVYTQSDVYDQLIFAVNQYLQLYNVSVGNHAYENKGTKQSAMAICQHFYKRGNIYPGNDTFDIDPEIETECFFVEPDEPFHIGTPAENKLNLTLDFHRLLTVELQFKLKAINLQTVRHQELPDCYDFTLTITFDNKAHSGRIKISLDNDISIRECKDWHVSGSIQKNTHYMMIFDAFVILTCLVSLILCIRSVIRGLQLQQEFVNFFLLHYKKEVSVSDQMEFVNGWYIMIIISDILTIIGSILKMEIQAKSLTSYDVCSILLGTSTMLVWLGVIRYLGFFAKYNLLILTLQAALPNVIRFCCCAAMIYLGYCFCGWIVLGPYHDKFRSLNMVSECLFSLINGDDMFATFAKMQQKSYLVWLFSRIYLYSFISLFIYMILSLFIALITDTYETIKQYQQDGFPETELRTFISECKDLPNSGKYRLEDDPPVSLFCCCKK
#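 Material: TRPML3-YFP stable HEK293 cells | Dosing: One concentration, 3 µM nominal, 0.3% DMSO | Timing: 125 s total fluorescence read per well | Technique: Fluo-8 calcium dye fluorescence, ex 470-495, em 515-575 nm | Measure: Percent activation from peak-to-basal fluorescence ratio, scaled between DMSO and carbachol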
# CHO-K1 Ca antag = nonselective inhibitor or artifact in parental CHO-K1 cells; inhibition, % at 3 µM; ATP-induced calcium, Fluo-8 fluorescence; 360,000 tested, 0.6% active;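 active = inhibition above a per-plate cutoff, the plate's mean sample inhibition plus 3 SD, cut at about 24% in these data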;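 also: 0% = DMSO plus EC80 ATP and 100% = DMSO alone without ATP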
# Active calls of the source: *; / = not tested or not shown. Shown are actives, neighbours in structure and some others; about 1.2% of the full set was active somewhere.
SMILES,CHO-K1 Ca ag,M1 PAM parental,TRPN1 ag,TRPML3 agonist,CHO-K1 Ca antag
Cc1cccc(S(=O)(=O)C(C#N)c2nc3ccccc3nc2N2CCCC2)c1 (centres undefined),0,-9,1,2,27*
Cc1ccc([N+](=O)[O-])cc1S(=O)(=O)N1CCC(C)CC1,0,18,-1,0,-13
O=C(COC(=O)CCC(=O)c1cccs1)NC1CC1,16*,-5,1,1,-2
O=C1c2ccccc2-c2onc3ccc(NCc4ccco4)c1c23,19*,-10,2,2,45*
Cc1cccc(OCC(=O)NCc2ccc(F)cc2)c1,0,-22,/,/,24*
CN(C)S(=O)(=O)c1cccc(C(=O)OCC(=O)Nc2sccc2C(N)=O)c1,21*,-6,6,2,20
Cc1ccc(CN2CC(N3CCCC3)CS2(=O)=O)cc1 (centres undefined),0,10,/,/,10
Cc1c(CCOC(=O)c2ccccc2)sc[n+]1Cc1ccccc1,-1,-15,1,0,26*
C[C@@H]1COc2cc(N3CCC[C@H]3CO)ccc2S(=O)(=O)N1,1,10,/,/,-25
Cc1cc(C)cc(OCC(=O)OCC(=O)NCc2cccs2)c1,0,-11,-3,-1,31*
CN1C2C=CC(=O)C1C1C(=O)N(c3ccccc3)C(=O)C12 (centres undefined),1,12,/,/,-3
Cc1ccccc1-c1nnc(SCC(=O)NCC2CCCO2)o1 (centres undefined),0,20,/,/,-14
COc1ccc(C(C)(O)c2nc(-c3cccc(O)c3)cs2)cc1 (centres undefined),1,4,/,/,0
O=c1nc(/C=C/c2ccc(-c3ccc(F)cc3)o2)cc(C(F)(F)F)[nH]1,/,/,1,2,/
O=C(O)c1ccc(NS(=O)(=O)c2ccc3c(c2)C(=O)c2ccccc2C3=O)cc1,-1,-18,-1,1,25*
CCOC(=O)C(=O)N(C)c1c(CC)nc2c(OCc3cccc(Cl)c3)cccn12,0,10,/,/,-7
CCOC(=O)C1CCCN(C(=O)Cc2ccc(OC)c(OC)c2)CC1 (centres undefined),1,-16,/,/,26*
O=c1cc2oc3cc(O)c(O)cc3c(-c3ccccc3O)c-2cc1O,11,2,18,12*,-1
COc1ccc(CN2C(=O)CCC2(C)c2nnnn2Cc2ccccc2)cc1 (centres undefined),0,7,/,/,8
CC1(C)C[C@H]2C3=CCC4[C@@]5(C)CC[C@H](O[C@@H]6O[C@H](C(=O)O)[C@@H](O)[C@H](O)[C@H]6O)[C@@](C)(CO)C5CC[C@@]4(C)[C@]3(C)C[C@H](O)[C@@]2(CO)[C@@H](O)[C@@H]1O (some centres undefined),0,0,/,/,-2
N#CCC(=O)N/N=C/c1cc([N+](=O)[O-])ccc1N1CCOCC1,0,-15,0,1,26*
Cc1cccc(C(=O)NCC(=O)N2CCN(c3ccc(Cl)cc3)CC2)c1,16*,12,/,/,-13
O=C(COc1ccccc1/C=C\c1nc(O)c([N+](=O)[O-])c(=O)[nH]1)Nc1ccccc1,0,-1,321*,138*,-8
CCC(=O)c1ccc(OCC(O)CNC(C)c2ccccc2)cc1 (centres undefined),1,23,0,0,-12
Cc1ccccc1C(=O)NNC(=S)NC(=O)c1cccs1,37*,-24,/,/,2
SMILES,CHO-K1 Ca ag,M1 PAM parental,TRPN1 ag,TRPML3 agonist,CHO-K1 Ca antag
CC(C)Cn1c2c(c(O)c(C(=O)Nc3ccc(F)cc3)c1=O)CCCC2,0,-5,1,0,25*
O=C1[C@H]2C(c3ccccc3)=NN(c3ccccc3)[C@H]2C(=O)N1c1ccccc1,-1,6,1,1,-7
Nn1c(COc2cccc(Cl)c2)nc2ccccc2c1=O,25*,11,0,1,2
CCOC(=O)COc1ccc2c(c1)C(=O)CC1(CCCCC1)O2,1,-10,0,0,14
COC(=O)C1CCN(C(=O)Nc2ccccc2)CC1,1,18,1,1,-11
Cc1cccc(NC(=S)N(CCCN2CCCC2)Cc2cccn2Cc2ccc(Cl)cc2)c1,17*,13,0,0,0
O=C(COC(=O)c1ccc(F)cc1F)NC1CC1,-1,-15,1,1,30*

# Screening results (PubChem)
